Assay results reported in ChEMBL document CHEMBL5058577, “EUbOPEN Chemogenomics Library 2 (Multiplex)” (2022).

Tested on: Fibroblast
Assay: Multiplex assay against human fibroblast
Assay type: toxicity, cell-based
How it was run: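 Compound was added to live cells that had been stained at seeding with Hoechst33342, BioTracker Green Microtubule Cytoskeleton Dye, MitoTracker Red and Annexin V Alexa Fluor 680, and imaging followed on a CQ1 microscope at 37°C and 5% CO2. CellPathfinder machine-learning gating divided cells into Hoechst high-intensity objects or normal cells, normal cells into healthy, pyknosed or fragmented nuclei, and pyknosed cells into mitotic or apoptotic. Tubulin, mitochondrial-mass and membrane-permeability phenotypes are per cents of healthy-nucleus cells.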

[1] = 12 h, 1 µM, compound concentration 1 uM, replicate 1
[2] = 12 h, 1 µM, compound concentration 1 uM, replicate 2
[3] = 12 h, 10 µM, compound concentration 10 uM, replicate 1
[4] = 12 h, 10 µM, compound concentration 10 uM, replicate 2
[5] = 24 h, 1 µM, compound concentration 1 uM, replicate 1
[6] = 24 h, 1 µM, compound concentration 1 uM, replicate 2
[7] = 24 h, 10 µM, compound concentration 10 uM, replicate 1
[8] = 24 h, 10 µM, compound concentration 10 uM, replicate 2
[9] = 48 h, 1 µM, compound concentration 1 uM, replicate 1
[10] = 48 h, 1 µM, compound concentration 1 uM, replicate 2
[11] = 48 h, 10 µM, compound concentration 10 uM, replicate 1
[12] = 48 h, 10 µM, compound concentration 10 uM, replicate 2

SMILES: CC(=O)Nc1cccc2c1c(Sc1ccc(Cl)cc1)c(C)n2CC(=O)O [AZD1981]
- Population Apoptotic (%) [1]: 27%
- Population Fragmented Nuclei (%) [1]: 18%
- Population Healthy Nuclei (%) [1]: 61%
- Population Hoechst High Intensity Objects (%) [1]: 1%
- Population Membrane Permeable-Phenotype (%) [1]: 2%
- Population Mitochondria Different-Phenotype (%) [1]: 9%
- Population Mitotic Cells (%) [1]: 72%
- Population Normal (%) [1]: 98%
- Population Pyknosed Nuclei (%) [1]: 19%
- Population Tubulin-Different-Phenotype (%) [1]: 33%
- Total Cell Count [1]: 173
- Population Apoptotic (%) [2]: 37%
- Population Fragmented Nuclei (%) [2]: 31%
- Population Healthy Nuclei (%) [2]: 47%
- Population Hoechst High Intensity Objects (%) [2]: 3%
- Population Membrane Permeable-Phenotype (%) [2]: 14%
- Population Mitochondria Different-Phenotype (%) [2]: 7%
- Population Mitotic Cells (%) [2]: 62%
- Population Normal (%) [2]: 96%
- Population Pyknosed Nuclei (%) [2]: 21%
- Population Tubulin-Different-Phenotype (%) [2]: 55%
- Total Cell Count [2]: 118
- Population Apoptotic (%) [3]: 40%
- Population Fragmented Nuclei (%) [3]: 16%
- Population Healthy Nuclei (%) [3]: 64%
- Population Hoechst High Intensity Objects (%) [3]: 3%
- Population Membrane Permeable-Phenotype (%) [3]: 2%
- Population Mitochondria Different-Phenotype (%) [3]: 3%
- Population Mitotic Cells (%) [3]: 60%
- Population Normal (%) [3]: 96%
- Population Pyknosed Nuclei (%) [3]: 19%
- Population Tubulin-Different-Phenotype (%) [3]: 24%
- Total Cell Count [3]: 133
- Population Apoptotic (%) [4]: 33%
- Population Fragmented Nuclei (%) [4]: 35%
- Population Healthy Nuclei (%) [4]: 42%
- Population Hoechst High Intensity Objects (%) [4]: 4%
- Population Membrane Permeable-Phenotype (%) [4]: 8%
- Population Mitochondria Different-Phenotype (%) [4]: 0%
- Population Mitotic Cells (%) [4]: 66%
- Population Normal (%) [4]: 95%
- Population Pyknosed Nuclei (%) [4]: 22%
- Population Tubulin-Different-Phenotype (%) [4]: 35%
- Total Cell Count [4]: 112
- Population Apoptotic (%) [5]: 53%
- Population Fragmented Nuclei (%) [5]: 19%
- Population Healthy Nuclei (%) [5]: 63%
- Population Hoechst High Intensity Objects (%) [5]: 6%
- Population Membrane Permeable-Phenotype (%) [5]: 2%
- Population Mitochondria Different-Phenotype (%) [5]: 2%
- Population Mitotic Cells (%) [5]: 46%
- Population Normal (%) [5]: 93%
- Population Pyknosed Nuclei (%) [5]: 16%
- Population Tubulin-Different-Phenotype (%) [5]: 28%
- Total Cell Count [5]: 168
- Population Apoptotic (%) [6]: 36%
- Population Fragmented Nuclei (%) [6]: 30%
- Population Healthy Nuclei (%) [6]: 53%
- Population Hoechst High Intensity Objects (%) [6]: 3%
- Population Membrane Permeable-Phenotype (%) [6]: 7%
- Population Mitochondria Different-Phenotype (%) [6]: 7%
- Population Mitotic Cells (%) [6]: 63%
- Population Normal (%) [6]: 96%
- Population Pyknosed Nuclei (%) [6]: 15%
- Population Tubulin-Different-Phenotype (%) [6]: 53%
- Total Cell Count [6]: 128
- Population Apoptotic (%) [7]: 41%
- Population Fragmented Nuclei (%) [7]: 13%
- Population Healthy Nuclei (%) [7]: 68%
- Population Hoechst High Intensity Objects (%) [7]: 4%
- Population Membrane Permeable-Phenotype (%) [7]: 2%
- Population Mitochondria Different-Phenotype (%) [7]: 5%
- Population Mitotic Cells (%) [7]: 58%
- Population Normal (%) [7]: 95%
- Population Pyknosed Nuclei (%) [7]: 18%
- Population Tubulin-Different-Phenotype (%) [7]: 17%
- Total Cell Count [7]: 135
- Population Apoptotic (%) [8]: 55%
- Population Fragmented Nuclei (%) [8]: 36%
- Population Healthy Nuclei (%) [8]: 43%
- Population Hoechst High Intensity Objects (%) [8]: 6%
- Population Membrane Permeable-Phenotype (%) [8]: 14%
- Population Mitochondria Different-Phenotype (%) [8]: 0%
- Population Mitotic Cells (%) [8]: 45%
- Population Normal (%) [8]: 93%
- Population Pyknosed Nuclei (%) [8]: 20%
- Population Tubulin-Different-Phenotype (%) [8]: 40%
- Total Cell Count [8]: 104
- Population Apoptotic (%) [9]: 54%
- Population Fragmented Nuclei (%) [9]: 23%
- Population Healthy Nuclei (%) [9]: 61%
- Population Hoechst High Intensity Objects (%) [9]: 6%
- Population Membrane Permeable-Phenotype (%) [9]: 1%
- Population Mitochondria Different-Phenotype (%) [9]: 6%
- Population Mitotic Cells (%) [9]: 45%
- Population Normal (%) [9]: 93%
- Population Pyknosed Nuclei (%) [9]: 15%
- Population Tubulin-Different-Phenotype (%) [9]: 33%
- Total Cell Count [9]: 171
- Population Apoptotic (%) [10]: 57%
- Population Fragmented Nuclei (%) [10]: 34%
- Population Healthy Nuclei (%) [10]: 54%
- Population Hoechst High Intensity Objects (%) [10]: 3%
- Population Membrane Permeable-Phenotype (%) [10]: 8%
- Population Mitochondria Different-Phenotype (%) [10]: 2%
- Population Mitotic Cells (%) [10]: 42%
- Population Normal (%) [10]: 96%
- Population Pyknosed Nuclei (%) [10]: 11%
- Population Tubulin-Different-Phenotype (%) [10]: 52%
- Total Cell Count [10]: 129
- Population Apoptotic (%) [11]: 64%
- Population Fragmented Nuclei (%) [11]: 21%
- Population Healthy Nuclei (%) [11]: 64%
- Population Hoechst High Intensity Objects (%) [11]: 4%
- Population Membrane Permeable-Phenotype (%) [11]: 0%
- Population Mitochondria Different-Phenotype (%) [11]: 2%
- Population Mitotic Cells (%) [11]: 35%
- Population Normal (%) [11]: 95%
- Population Pyknosed Nuclei (%) [11]: 13%
- Population Tubulin-Different-Phenotype (%) [11]: 25%
- Total Cell Count [11]: 134
- Population Apoptotic (%) [12]: 40%
- Population Fragmented Nuclei (%) [12]: 43%
- Population Healthy Nuclei (%) [12]: 42%
- Population Membrane Permeable-Phenotype (%) [12]: 11%
- Population Mitochondria Different-Phenotype (%) [12]: 0%
- Population Mitotic Cells (%) [12]: 60%
- Population Pyknosed Nuclei (%) [12]: 15%
- Population Tubulin-Different-Phenotype (%) [12]: 54%
- Total Cell Count [12]: 105
